In series [1] the test system is SW620 cells (colon cancer). As to the kind of experiment: Cytotoxicity assay. The note with it: Homo sapiens, SW-620, 48 h, read-out: Cytotoxicity (IC50) SW620. It is filed as cell-based.
In series [2] the test system is SW620 human colon cancer cells. Kind of series: Cell cycle analysis. It is filed as cell-based. The conditions noted are these: 5 μM, 24-hour treatment, effect less pronounced for 7d and 11d compared to SAHA. In outline: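 Controls were untreated cells and vehicle-treated cells (DMSO 0.05%). Data shown as histograms plus bar graphs.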
The test system of series [3] is MDA-MB-231 cells (breast cancer). Kind of series: Cytotoxicity assay. It is filed as cell-based, human. The conditions noted are these: read-out: Cytotoxicity (IC50) MDA-MB-231; MDA-MB-231 breast cancer; 48h; MTT.
In series [4] the test system is SW620 human colon cancer cells. As to the kind of experiment: Apoptosis assay. It is filed as cell-based. The conditions noted are these: 5 μM, 24-hour treatment, early apoptosis levels exceeding those observed with SAHA. In outline: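 Annexin V-FITC/PI dual staining, with untreated and vehicle (DMSO 0.05%) controls. Data presented as histograms with accompanying bar graphs.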

For the next series, the system named is SW620 cells. As to the kind of experiment: Morphological changes. The note with it: 5 μM, 24-hour treatment. The format is cell-based, human. In outline:
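SW620 cells exposed to test compound at 5 μM for 24 h, then photographed on an imaging system through 20× or 40× objectives to record morphology.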

Regarding `O=C(NO)c1ccc(Cn2cc(Cn3cnc4ccc(I)cc4c3=O)nn2)cc1` [Compound 7i, N-Hydroxy-4-((4-((6-iodo-4-oxoquinazolin-3(4H)-yl)methyl)-1H-1,2,3-triazol-1-yl)methyl)benzamide], the IC50 (in general, the concentration needed to halve the response being measured) in series [1] stood at 5.52 ± 1.04 µM. Turning to `COc1cccc2c1C(=O)c1c(O)c3c(c(O)c1C2=O)C[C@@](O)(C(=O)CO)C[C@@H]3O[C@H]1C[C@H](N)[C@H](O)[C@H](C)O1` [ADR, adriamycin, reference compound], the half-maximal inhibitory concentration (IC50) in series [1] is 0.56 ± 0.1 µM. Same read-out and setting: the same measure for `O=C(/C=C/c1ccc(Cn2cc(Cn3cnc4ccccc4c3=O)nn2)cc1)NO` [Compound 11a, (E)-N-Hydroxy-3-(4-((4-((4-oxoquinazolin-3(4H)-yl)methyl)-1H-1,2,3-triazol-1-yl)methyl)phenyl)acrylamide]: 5.07 ± 2.92 µM; for `Cc1ccc2ncn(Cc3cn(Cc4ccc(C(=O)NO)cc4)nn3)c(=O)c2c1` [Compound 7b, N-Hydroxy-4-((4-((6-methyl-4-oxoquinazolin-3(4H)-yl)methyl)-1H-1,2,3-triazol-1-yl)methyl)benzamide]: 43.1 ± 4.55 µM. Regarding `O=C(NO)c1ccc(Cn2cc(Cn3cnc4cc(Br)ccc4c3=O)nn2)cc1` [Compound 7h, 4-((4-((7-Bromo-4-oxoquinazolin-3(4H)-yl)methyl)-1H-1,2,3-triazol-1-yl)methyl)-N-hydroxybenzamide], the IC50 in series [1] came to 3.77 ± 1.87 µM. Take `O=C(NO)c1ccc(Cn2cc(Cn3cnc4ccc(F)cc4c3=O)nn2)cc1` [Compound 7e, 4-((4-((6-Fluoro-4-oxoquinazolin-3(4H)-yl)methyl)-1H-1,2,3-triazol-1-yl)methyl)-N-hydroxybenzamide]: the IC50 in series [1] worked out at 5.87 ± 1.55 µM.

As for `O=C(NO)c1ccc(Cn2cc(Cn3cnc4ccccc4c3=O)nn2)cc1` [Compound 7a, N-Hydroxy-4-((4-((4-oxoquinazolin-3(4H)-yl)methyl)-1H-1,2,3-triazol-1-yl)methyl)benzamide], the IC50 in series [1] was 9.21 ± 0.72 µM.

In the case of `Cc1ccc2c(=O)n(Cc3cn(Cc4ccc(/C=C/C(=O)NO)cc4)nn3)cnc2c1` [Compound 11c, (E)-N-Hydroxy-3-(4-((4-((7-methyl-4-oxoquinazolin-3(4H)-yl)methyl)-1H-1,2,3-triazol-1-yl)methyl)phenyl)acrylamide], the concentration for half-maximal inhibition (IC50) in series [1] turned out to be 11.7 ± 4.39 µM. Turning to `O=C(/C=C/c1ccc(Cn2cc(Cn3cnc4ccc(I)cc4c3=O)nn2)cc1)NO` [Compound 11i, (E)-N-Hydroxy-3-(4-((4-((6-iodo-4-oxoquinazolin-3(4H)-yl)methyl)-1H-1,2,3-triazol-1-yl)methyl)phenyl)acrylamide], the half-inhibitory concentration (IC50) in series [1] worked out at 28.5 ± 8.19 µM. As for `O=C(CCCCCCC(=O)Nc1ccccc1)NO` [SAHA, suberoylanilide hydroxamic acid, reference compound], the Cell cycle effect entry in series [2] is listed as “induced G2/M phase cell cycle arrest”. Regarding `O=C(NO)c1ccc(Cn2cc(Cn3cnc4ccc(Br)cc4c3=O)nn2)cc1` [Compound 7g, 4-((4-((6-Bromo-4-oxoquinazolin-3(4H)-yl)methyl)-1H-1,2,3-triazol-1-yl)methyl)-N-hydroxybenzamide], the IC50 in series [1] turned out to be 20.8 ± 5.32 µM.

Consider `O=C(/C=C/c1ccc(Cn2cc(Cn3cnc4cc(F)ccc4c3=O)nn2)cc1)NO` [Compound 11f, (E)-3-(4-((4-((7-Fluoro-4-oxoquinazolin-3(4H)-yl)methyl)-1H-1,2,3-triazol-1-yl)methyl)phenyl)-N-hydroxyacrylamide], for which the IC50 in series [1] was 5.34 ± 0.76 µM. In the case of `O=C(/C=C/c1ccc(Cn2cc(Cn3cnc4ccc(Br)cc4c3=O)nn2)cc1)NO` [Compound 11g, (E)-3-(4-((4-((6-Bromo-4-oxoquinazolin-3(4H)-yl)methyl)-1H-1,2,3-triazol-1-yl)methyl)phenyl)-N-hydroxyacrylamide], the figures for the half-maximal inhibitory concentration (IC50) in series [3] and in series [1] were 9.07 ± 0.42 µM and 9.16 ± 0.08 µM, respectively. `O=C(/C=C/c1ccc(Cn2cc(Cn3cnc4ccc(Cl)cc4c3=O)nn2)cc1)NO` [Compound 11d, (E)-3-(4-((4-((6-Chloro-4-oxoquinazolin-3(4H)-yl)methyl)-1H-1,2,3-triazol-1-yl)methyl)phenyl)-N-hydroxyacrylamide]: the Cell cycle effect entry in series [2] is recorded as “induced G2/M phase cell cycle arrest”. Moreover, the IC50 in series [1] was 3.15 ± 0.33 µM. In series [4], the Pro-apoptotic effect result is “significantly induced early and late apoptosis”. The Morphological changes entry in the series with SW620 cells was “induced characteristic apoptotic morphological alterations”. Turning to `Cc1ccc2ncn(Cc3cn(Cc4ccc(/C=C/C(=O)NO)cc4)nn3)c(=O)c2c1` [Compound 11b, (E)-N-Hydroxy-3-(4-((4-((6-methyl-4-oxoquinazolin-3(4H)-yl)methyl)-1H-1,2,3-triazol-1-yl)methyl)phenyl)acrylamide], the 50% inhibitory concentration (IC50) in series [1] came to 9.82 ± 2.46 µM.

In the case of `O=C(/C=C/c1ccc(Cn2cc(Cn3cnc4cc(Br)ccc4c3=O)nn2)cc1)NO` [Compound 11h, (E)-3-(4-((4-((7-Bromo-4-oxoquinazolin-3(4H)-yl)methyl)-1H-1,2,3-triazol-1-yl)methyl)phenyl)-N-hydroxyacrylamide], the values for the IC50 in series [3] and in series [1] were 5.55 ± 0.18 µM and 5.73 ± 0.76 µM, respectively. Take `Cc1ccc2c(=O)n(Cc3cn(Cc4ccc(C(=O)NO)cc4)nn3)cnc2c1` [Compound 7c, N-Hydroxy-4-((4-((7-methyl-4-oxoquinazolin-3(4H)-yl)methyl)-1H-1,2,3-triazol-1-yl)methyl)benzamide]: in series [1], the IC50 was 7.34 ± 0.94 µM. As for `O=C(NO)c1ccc(Cn2cc(Cn3cnc4ccc(Cl)cc4c3=O)nn2)cc1` [Compound 7d, 4-((4-((6-Chloro-4-oxoquinazolin-3(4H)-yl)methyl)-1H-1,2,3-triazol-1-yl)methyl)-N-hydroxybenzamide], the Cell cycle effect result in series [2] is recorded as “induced G2/M phase cell cycle arrest”. For the same molecule, in series [1], the IC50 stood at 3.64 ± 0.31 µM. Besides, the Pro-apoptotic effect result in series [4] was “significantly induced early and late apoptosis”. Further, in the series on SW620 cells, the Morphological changes entry was “induced characteristic apoptotic morphological alterations”. With `O=C(NO)c1ccc(Cn2cc(Cn3cnc4cc(F)ccc4c3=O)nn2)cc1` [Compound 7f, 4-((4-((7-Fluoro-4-oxoquinazolin-3(4H)-yl)methyl)-1H-1,2,3-triazol-1-yl)methyl)-N-hydroxybenzamide], the IC50 in series [1] was determined as 8.23 ± 2.04 µM. In the case of `O=C(/C=C/c1ccc(Cn2cc(Cn3cnc4ccc(F)cc4c3=O)nn2)cc1)NO` [Compound 11e, (E)-3-(4-((4-((6-Fluoro-4-oxoquinazolin-3(4H)-yl)methyl)-1H-1,2,3-triazol-1-yl)methyl)phenyl)-N-hydroxyacrylamide], in series [1], the IC50 came to 4.57 ± 3.54 µM.

The record behind these values is paper PMC12282580 (RSC Advances, 2025).
